Measured values as given in ChEMBL document CHEMBL3784969, “Pharmacokinetics of flutamide in patients with renal insufficiency” (Br J Clin Pharmacol, 1999).

Experiments:
Homo sapiens [1] = experiment: AUClast in patient (3 patients) with renal insufficiency at 250 mg, po assessed as hydroxy flutamide administered as single dose by gas chromatography; format: ADME, organism-based; parameters: dose 250 mg, time 0 - last, route oral; conditions: in vivo
Homo sapiens [2] = experiment: Final time point in terminal phase in patient (3 patients) with renal insufficiency assessed as hydroxy flutamide at 250 mg, po administered as single dose by gas chromatography; format: ADME, organism-based; conditions: in vivo
Procedure, shortened: (§1)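 Males grouped by 24 h CLcr normalised to body surface area (>80, 50–80, 30–49, 5–29 ml min−1 1.73 m−2), fasted 10 h pre-dose and 4 h post-dose, given a single oral 250 mg flutamide dose. Plasma sampled 0–96 h; urine collected in blocks to 96 h. Flutamide and hydroxyflutamide measured by GC with electron-capture detection. Renal CL = Ae(0,96 h)/AUC(0,96 h); t1/2 = 0.693/λz.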

[3] = Cmax in patient (4 patients) with renal insufficiency at 250 mg, po administered as single dose by gas chromatography; format: ADME, organism-based; parameters: dose 250 mg, route oral; conditions: human, in vivo
[4] = Tmax in patient (4 patients) with renal insufficiency at 250 mg, po administered as single dose by gas chromatography; format: ADME, organism-based; conditions: human, in vivo; procedure, shortened: as §1
[5] = AUC (0 to 96 hrs) in patient (4 patients) with renal insufficiency at 250 mg, po administered as single dose by gas chromatography; format: ADME, organism-based; parameters: time < 96 hr, dose 250 mg, route oral; conditions: human, in vivo
[6] = AUClast in patient (4 patients) with renal insufficiency at 250 mg, po administered as single dose by gas chromatography; format: ADME, organism-based; parameters: dose 250 mg, time 0 - last, route oral; conditions: human, in vivo
Homo sapiens [7] = experiment: AUClast in patient (4 patients) with renal insufficiency at 250 mg, po assessed as hydroxy flutamide administered as single dose by gas chromatography; format: ADME, organism-based; parameters: dose 250 mg, time 0 - last, route oral; conditions: in vivo
Homo sapiens [8] = experiment: AUC (0 to infinity) in patient (4 patients) with renal insufficiency at 250 mg, po assessed as hydroxy flutamide administered as single dose by gas chromatography; format: ADME, organism-based; parameters: dose 250 mg, time infinity, route oral; conditions: in vivo
[9] = AUClast in patient (6 patients) with renal insufficiency at 250 mg, po administered as single dose 4 hrs prior to hemodialysis treatment measured at starting time of dialysis and post dialysis treatment by gas chromatography; format: ADME, organism-based; parameters: dose 250 mg, route oral, time 0 - last; conditions: human, in vivo
Homo sapiens [10] = experiment: Final time point in terminal phase in patient (6 patients) with renal insufficiency at 250 mg, po administered as single dose 4 hrs prior to hemodialysis treatment measured at starting time of dialysis and post dialysis treatment by gas chromatography; format: ADME, organism-based; conditions: in vivo
Procedure, shortened: (§2)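 Group V haemodialysis males (CLcr <5 ml min−1 1.73 m−2). Single oral 250 mg flutamide (two 125 mg capsules) right after HD; after 14-day washout, same dose 4 h before HD lasting 2–4 h. Venous samples to 48 h, arterial/venous during HD, dialysate in hourly blocks. GC with 63Ni electron-capture detection. CL(HD) = dialysate Ae(HD)/arterial AUC(HD); renal CL = Ae(0,48)/AUC(0,48 h).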

[11] = Drug recovery in dialysate of patient (6 patients) with renal insufficiency at 250 mg, po administered as single dose 4 hrs prior to hemodialysis treatment measured during dialysis treatment by gas chromatography; format: ADME, organism-based; conditions: human, in vivo; procedure, shortened: as §2
Homo sapiens [12] = experiment: Final time point in terminal phase in patient (6 patients) with renal insufficiency assessed as hydroxy flutamide at 250 mg, po administered as single dose 4 hrs prior to hemodialysis treatment measured at starting time of dialysis and post dialysis treatment by gas chromatography; format: ADME, organism-based; conditions: in vivo; procedure, shortened: as §2
[13] = Drug excretion in urine of patient (6 patients) with renal insufficiency assessed as hydroxy flutamide at 250 mg, po administered as single dose 4 hrs prior to hemodialysis treatment measured at starting time of dialysis and post dialysis treatment by gas chromatography; format: ADME, organism-based; conditions: human, in vivo; procedure, shortened: as §2
[14] = Drug recovery in dialysate of patient (6 patients) with renal insufficiency assessed as hydroxy flutamide at 250 mg, po administered as single dose 4 hrs prior to hemodialysis treatment measured during dialysis treatment by gas chromatography; format: ADME, organism-based; conditions: human, in vivo; procedure, shortened: as §2
Homo sapiens [15] = experiment: Clearance in patient (6 patients) with renal insufficiency assessed as hydroxy flutamide at 250 mg, po administered as single dose 4 hrs prior to hemodialysis treatment measured during dialysis treatment by gas chromatography; format: ADME, organism-based; conditions: in vivo; procedure, shortened: as §2
[16] = Tmax in patient (6 patients) with renal insufficiency at 250 mg, po administered as single dose by gas chromatography; format: ADME, organism-based; conditions: human, in vivo; procedure, shortened: as §1
Homo sapiens [17] = experiment: Cmax in patient (6 patients) with renal insufficiency assessed as hydroxy flutamide at 250 mg, po administered as single dose by gas chromatography; format: ADME, organism-based; parameters: dose 250 mg, route oral; conditions: in vivo
[18] = Drug excretion in urine of patient (6 patients) with renal insufficiency at 250 mg, po administered as single dose by gas chromatography; format: ADME, organism-based; conditions: human, in vivo; procedure, shortened: as §1
Homo sapiens [19] = experiment: Final time point in terminal phase in patient (6 patients) with renal insufficiency at 250 mg, po administered as single dose by gas chromatography; format: ADME, organism-based; conditions: in vivo; procedure, shortened: as §1
Homo sapiens [20] = experiment: AUClast in patient (6 patients) with renal insufficiency at 250 mg, po assessed as hydroxy flutamide administered as single dose by gas chromatography; format: ADME, organism-based; parameters: dose 250 mg, time 0 - last, route oral; conditions: in vivo
Homo sapiens [21] = experiment: Renal clearance in patient (6 patients) with renal insufficiency assessed as hydroxy flutamide at 250 mg, po administered as single dose by gas chromatography; format: ADME, organism-based, Kidney; conditions: in vivo; procedure, shortened: as §1
[22] = Cmax in patient (7 patients) with renal insufficiency at 250 mg, po administered as single dose by gas chromatography; format: ADME, organism-based; parameters: dose 250 mg, route oral; conditions: human, in vivo
[23] = Drug excretion in dialysate of patient with renal insufficiency at 250 mg, po administered first dose followed by 14 days wash out period and administered second dose 4 hrs prior to hemodialysis measured during hemodialysis treatment by gas chromatography; format: ADME, organism-based; conditions: human, in vivo; procedure, shortened: as §2
Homo sapiens [24] = experiment: Clearance in patient with renal insufficiency at 250 mg, po administered first dose followed by 14 days wash out period and administered second dose 4 hrs prior to hemodialysis measured during hemodialysis treatment by gas chromatography; format: ADME, organism-based; conditions: in vivo; procedure, shortened: as §2
[25] = Elimination rate constant in patient with renal insufficiency at 250 mg, po administered first dose followed by 14 days wash out period and administered second dose 4 hrs prior to hemodialysis measured during hemodialysis treatment by gas chromatography; format: ADME, organism-based; conditions: human, in vivo; procedure, shortened: as §2
[26] = Half life in patient with renal insufficiency at 250 mg, po administered first dose followed by 14 days wash out period and administered second dose 4 hrs prior to hemodialysis day measured during hemodialysis treatment by gas chromatography; format: ADME, organism-based; conditions: human, in vivo; procedure, shortened: as §2
Homo sapiens [27] = experiment: Toxicity in patient with renal insufficiency assessed as headache at 250 mg, po administered as single dose; format: organism-based; conditions: in vivo
Procedure, shortened: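 26 male subjects in groups by 24 h creatinine clearance (normalized to body surface area): >80, 50–80, 30–49, 5–29, <5 ml min−1 1.73 m−2 on haemodialysis. Given as two 125 mg capsules after a 10 h fast, continued 4 h post-dose. Prescription drugs withheld for the same period. Subjects confined 12 h pre-dose to 48 h post-dose, with adverse events compared across renal-function groups.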

[28] = Plasma protein binding in healthy geriatric volunteer by equilibrium dialysis method; format: ADME, cell-free; conditions: human, read-out: PPB
Homo sapiens [29] = experiment: Tmax in patient (7 patients) with renal insufficiency assessed as hydroxy flutamide at 250 mg, po administered as single dose by gas chromatography; format: ADME, organism-based; conditions: in vivo; procedure, shortened: as §1
[30] = Cmax in patient (3 patients) with renal insufficiency at 250 mg, po administered as single dose by gas chromatography; format: ADME, organism-based; parameters: dose 250 mg, route oral; conditions: human, in vivo
[31] = AUC (0 to 96 hrs) in patient (3 patients) with renal insufficiency at 250 mg, po administered as single dose by gas chromatography; format: ADME, organism-based; parameters: time < 96 hr, dose 250 mg, route oral; conditions: human, in vivo
Homo sapiens [32] = experiment: Cmax in patient (3 patients) with renal insufficiency assessed as hydroxy flutamide at 250 mg, po administered as single dose by gas chromatography; format: ADME, organism-based; parameters: dose 250 mg, route oral; conditions: in vivo

SMILES: CC(C)C(=O)Nc1ccc([N+](=O)[O-])c(C(F)(F)F)c1 [FLUTAMIDE]
- AUClast (Homo sapiens [1]): 6843 ng·h/mL
- Time (Homo sapiens [2]): 52 h
- Cmax [3]: 44 ng/mL
- Tmax [4]: 1 h
- AUC(0-t) at 96 h [5]: 107 ng·h/mL
- AUC(0-t) [6]: 79 ng·h/mL
- AUClast (Homo sapiens [7]): 6435 ng·h/mL
- AUC (Homo sapiens [8]): 6499 ng·h/mL
- AUC(0-t) at 4 h [9]: 179 ng·h/mL
- Time (Homo sapiens [10]): 7 h
- Drug recovery [11]: 0 mg
- Time (Homo sapiens [12]): 43 h
- Drug excretion [13]: 5 µg
- Drug recovery [14]: 1.2 mg
- CL (Homo sapiens [15]): 21 mL/min
- Tmax [16]: 1.4 h
- Cmax (Homo sapiens [17]): 1070 ng/mL
- Drug excretion [18]: 24.4 µg
- Time (Homo sapiens [19]): 4.4 h
- AUClast (Homo sapiens [20]): 5476 ng·h/mL
- CL (Homo sapiens [21]): 0.36 mL/min
- Cmax [22]: 20.9 ng/mL
- Drug excretion [23]: 1158 µg
- CL (Homo sapiens [24]): 21.4 mL/min
- k el [25]: 5.56e-05 s⁻¹
- half-life [26]: 4.3 h
- Activity (Homo sapiens [27]): 12%
- fraction unbound [28]: < 0.06
- Tmax (Homo sapiens [29]): 2.3 h
- Cmax [30]: 41 ng/mL
- AUC(0-t) at 96 h [31]: 98 ng·h/mL
- Cmax (Homo sapiens [32]): 902 ng/mL
